The list is not random: actives were taken first. Their share in the collection is about 1.6%.
CFTR F508del cor = F508del CFTR correction, initial screen, CFBE line, single point; CFBE cells, YFP halide quenching; stimulated with forskolin plus potentiator P3; % fluorescence drop versus neutral controls; activity (quench increase), % at 7.58 µM; 350,000 compounds, 0.36% hits; AID 720511, 2013;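 active means mean added fluorescence quench of at least 8% versus neutral control, with both replicates also reaching 8%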;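 further: cells transiently co-express mutant CFTR-F508del with the halide-sensitive YFP; corrector assay measuring rescue of mutant channel to the surface after 24 h compound exposure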
SUMO1-SIM PPI = modulators of SUMO1 protein-protein interactions, primary screen, biochemical, uHTS. 360,000 compounds, 0.33% hits. inhibition, % at 20 µM. AID 602429, 2012. Small ubiquitin-related modifier 1 (Homo sapiens), P63165. SUMO1 binding to a labelled peptide, TR-FRET, 1 h; in the data active means inhibition above about 37%
STEP inh = STEP phosphatase inhibitors, primary screen, biochemical, fluorescence intensity, uHTS | Tyrosine-protein phosphatase non-receptor type 5 (Homo sapiens), P54829 | recombinant STEP, OMFP fluorogenic substrate | inhibition, % at 20 µM | 360,000 compounds, 0.25% hits;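 active means inhibition at 20 µM, scaled per plate between control wells, above about 37%, limit read from the data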
Target sequence (P54829 whole entry, looked up): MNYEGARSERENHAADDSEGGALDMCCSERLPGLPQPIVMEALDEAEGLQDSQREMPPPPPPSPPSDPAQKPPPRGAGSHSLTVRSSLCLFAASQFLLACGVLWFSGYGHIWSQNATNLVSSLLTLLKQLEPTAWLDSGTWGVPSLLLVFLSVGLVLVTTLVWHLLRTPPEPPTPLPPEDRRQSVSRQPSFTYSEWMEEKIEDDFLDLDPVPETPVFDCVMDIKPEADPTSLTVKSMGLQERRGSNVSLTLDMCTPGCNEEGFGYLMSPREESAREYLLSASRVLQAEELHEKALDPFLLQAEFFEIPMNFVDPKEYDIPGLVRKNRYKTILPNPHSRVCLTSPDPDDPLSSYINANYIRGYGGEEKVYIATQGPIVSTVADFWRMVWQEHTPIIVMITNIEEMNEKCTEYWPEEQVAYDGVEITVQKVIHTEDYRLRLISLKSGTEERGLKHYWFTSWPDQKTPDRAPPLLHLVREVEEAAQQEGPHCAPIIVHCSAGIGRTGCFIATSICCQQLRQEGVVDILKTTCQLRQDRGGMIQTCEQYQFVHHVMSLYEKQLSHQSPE
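material = STEP tyrosine phosphatase | reagent = fluorogenic phosphatase substrate OMFP at 25 µM final | doses = single compound dose of 20 µM, 1% DMSO final | schedule = 20 min reaction, room temperature, in the dark | measured by = fluorescence, 480/540 nm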
Scp-1 inhibitor = Scp-1 phosphatase inhibitors, primary screen, biochemical, colorimetric, uHTS. inhibition, % at 20 µM. Recombinant Scp1, phosphopeptide, malachite green phosphate absorbance. AID 493091, 2011. 340,000 compounds, 0.88% hits. Carboxy-terminal domain RNA polymerase II polypeptide A small phosphatase 1 (Homo …;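 active means inhibition above about 50% at 20 µM, limit read from the data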
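Material: truncated SCP-1 phosphatase (76-261aa) / Buffer or medium: 50 mM Tris acetate pH 5.5, 0.005% Tween-20, 10 mM MgCl2 / Compound dosing: one concentration, 20 µM, with 1.0% DMSO / Incubation: 45 min room-temperature reaction, 5 min colour, 30 min stabiliser / Detection: colorimetric free-phosphate detection, absorbance 630 nm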
DNMT1 inh = human DNMT1 methyltransferase inhibitors, primary screen, biochemical, molecular beacon, fluorescence, HinP1I cleavage, uHTS; DNA (cytosine-5)-methyltransferase 1 (Homo sapiens), P26358; inhibition (reported as % activation of signal), % at 10 µM; 360,000 compounds, 0.83% hits; AID 588458, 2011; in the data active means inhibition above about 50%
LMPTP block = LMPTP phosphatase inhibitors, primary screen, biochemical, fluorescence intensity, uHTS. recombinant LMPTP-A, OMFP fluorogenic substrate. Low molecular weight phosphotyrosine protein phosphatase (Homo sapiens), P24666. 360,000 compounds, 0.22% hits. inhibition, % at 20 µM;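 active means compounds that cut the enzyme signal by at least half of the control window in the single-dose screen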
Target sequence (P24666 whole entry, looked up): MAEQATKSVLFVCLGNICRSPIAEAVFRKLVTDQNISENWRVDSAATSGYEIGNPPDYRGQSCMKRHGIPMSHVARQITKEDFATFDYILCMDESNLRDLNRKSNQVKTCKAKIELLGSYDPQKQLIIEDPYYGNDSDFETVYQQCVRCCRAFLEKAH
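Test system: LMPTP-A phosphatase enzyme; input: 0.625 nM LMPTP-A final; reagent: OMFP substrate, 400 µM final; compound dosing: 20 µM single dose, 3% DMSO; incubation: 50 min dark incubation at room temperature; measured by: endpoint fluorescence intensity from OMFP dephosphorylation; measure: % inhibition relative to no-enzyme and uninhibited control wells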
Beacon interf DR = spectral interference with molecular beacon fluorescence, dose response, artefact control for DNMT1 inhibitor project, biochemical, fluorescent molecular beacon; shares compounds with DNMT1 inh; spectral interference counter-screen; IC50, µM; 200 tested, under 10 active; AID 602382, 2012; call rule not given here
DNMT1 inh conf = DNMT1 methyltransferase inhibitor retest, confirmation, biochemical, molecular beacon, fluorescence, single concentration | shares compounds with DNMT1 inh | inhibition, % at 10 µM | DNMT1 molecular beacon HinP1I cleavage | 2,300 compounds, 8% hits;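 active means average inhibition of at least 30% in the single-concentration confirmation test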
Beacon interf = shows spectral interference in the DNMT1 beacon assay; 2,300 compounds, 1% hits; activation (fluorescence interference), % at 10 µM; shares compounds with DNMT1 inh; DNMT1 molecular beacon spectral interference counterscreen, fluorescence 485/520;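 active means activation of at least 30% at 10 µM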;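 further: DNMT1 catalytic domain with a HinP1I cleavage step and a FAM/dabcyl DNA beacon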
Each line names hits and unclear results; the compound was inactive in the other large screens (follow-up assays come after a bar, where shown).

Cc1cc(=O)oc2cc(OCC(=O)Nc3ccc(CN4CCOCC4)cc3)c(Cl)cc12	none
Cc1cc(N/N=C/c2ccc(O)cc2)nc(NS(=O)(=O)c2ccccc2)n1	STEP inh 41, DNMT1 inh 83 (no result: CFTR F508del cor) | DNMT1 inh conf inactive | Beacon interf inactive
OC[C@H]1[C@@H](c2ccccc2)C2(CN(Cc3ccccc3)C2)N1Cc1ccncc1	none (no result: SUMO1-SIM PPI, STEP inh, Scp-1 inhibitor, DNMT1 inh, LMPTP block)
Cc1ccccc1Cn1cc(NC(=O)c2cc3nc(-c4ccco4)cc(C(F)(F)F)n3n2)cn1	none (no result: CFTR F508del cor)
O=C(Nc1ccc(N2CCCC2)cc1)c1ccc(Br)cc1	DNMT1 inh 58 (no result: CFTR F508del cor) | DNMT1 inh conf inactive | Beacon interf inactive
COc1ccccc1N1CCN(S(=O)(=O)c2ccc3c(c2)NC(=O)C(C)S3)CC1 (stereo not drawn)	none
COc1ccc(C(C(=O)NC2CCCC2)N(C(=O)c2snc(-c3ccc(F)cc3)c2N)c2ccccc2)cc1 (stereo not drawn)	DNMT1 inh 58 (no result: CFTR F508del cor) | DNMT1 inh conf inactive | Beacon interf inactive
S=c1[nH]nc(-c2n[nH]c3c2CCC3)n1/N=C/C=C/c1ccco1	DNMT1 inh 51 | DNMT1 inh conf inactive | Beacon interf inactive
COc1ccc(Cn2c(-c3ccc(C)cc3)nc3c(c(=O)c4ccccc4n3C)c2=O)cc1	DNMT1 inh 83.4 (no result: CFTR F508del cor) | DNMT1 inh conf inactive | Beacon interf inactive
Fc1ccc(Nc2nc(-c3ccncc3)nc3ccccc23)cc1F	DNMT1 inh 56 | DNMT1 inh conf inactive | Beacon interf inactive
CC(=O)Nc1ccc2ccccc2c1	none (no result: CFTR F508del cor)
CCCCn1c(N)c(N(CCOC)C(=O)c2ccc(Cl)c(S(=O)(=O)N3CCCCC3)c2)c(=O)[nH]c1=O	none
COc1cccc(CN2CC3(CCN(CC4CC4)CC3)c3c([nH]c4cc(OC)ccc34)[C@H]2CO)c1	none (no result: SUMO1-SIM PPI, STEP inh, Scp-1 inhibitor, DNMT1 inh, LMPTP block)
Cc1[nH]n(-c2ncc(-c3ccc(Cl)cc3)s2)c(=O)c1C(c1ccc(Cl)cc1)C(C#N)C#N (stereo not drawn)	DNMT1 inh 82.8 (no result: CFTR F508del cor) | DNMT1 inh conf inactive | Beacon interf inactive
Cc1cc2cc(CNC(=O)Cc3ccc([N+](=O)[O-])cc3)ccc2n1C	DNMT1 inh 56.2 | DNMT1 inh conf inactive | Beacon interf inactive
CC(=O)NC(CC(=O)OCC(=O)Nc1ccc2c(c1)OCO2)c1ccccc1 (stereo not drawn)	none
CC1=NN(c2ccc(C)c(C)c2)C(=O)/C1=C\C=C\c1ccc([N+](=O)[O-])o1	Scp-1 inhibitor 65.1, DNMT1 inh 91.1 | DNMT1 inh conf inactive | Beacon interf inactive
CCNC(=O)C[C@@H]1CC[C@H]2[C@@H](COC[C@H](O)CN2C(=O)Nc2ccc3c(c2)OCO3)O1	none (no result: SUMO1-SIM PPI, STEP inh, Scp-1 inhibitor, DNMT1 inh, LMPTP block)
O=C(O)c1cccc(-c2ccc3c(c2)OCO3)c1	none
Cc1ccc(CNC(=O)CS(=O)(=O)Cc2nc(-c3ccccc3F)oc2C)cc1	none
Cn1c(=O)oc2cc(S(=O)(=O)Nc3ccc(Cl)cc3)ccc21	none
O=C(Nc1cccc(C(=O)O)c1)/C(=C/c1cccc([N+](=O)[O-])c1)NC(=O)c1cccc(Br)c1	none
COc1ccc(-c2cc3nc4ccccc4n3c(N)c2C#N)cc1	SUMO1-SIM PPI 87.0, STEP inh 62.1, DNMT1 inh 52.2, LMPTP block 57.8 | DNMT1 inh conf inactive | Beacon interf inactive
COc1cc(OC)cc(-c2c(-c3cccs3)c3cc(-c4ccc(OCc5ccccc5)cc4)ccc3n2C)c1	DNMT1 inh 52 | DNMT1 inh conf inactive | Beacon interf inactive
COc1ccc2oc(=O)c(C(=O)NCc3ccccc3)cc2c1	DNMT1 inh 51 | DNMT1 inh conf inactive | Beacon interf inactive
O=C(CSCc1cccc(Br)c1)N=Nc1c(O)[nH]c2ccccc12	none (no result: CFTR F508del cor)
C=C(C)[C@@H]1CCC2(C(=O)O)CC[C@]3(C)[C@H](CC[C@@H]4[C@@]5(C)CCC(=O)C(C)(C)[C@@H]5CC[C@]43C)[C@@H]12 (stereo partly drawn)	DNMT1 inh 55 | DNMT1 inh conf inactive | Beacon interf inactive
CCCCC(=O)Nc1ccc(N2CCCC2)cc1	DNMT1 inh 77 (no result: CFTR F508del cor) | DNMT1 inh conf inactive | Beacon interf inactive
O=C(Nc1ccc(N2CCCC2)cc1)C(c1ccccc1)c1ccccc1	DNMT1 inh 73 (no result: CFTR F508del cor) | DNMT1 inh conf inactive | Beacon interf inactive
COCCN(C(=O)c1cc2c(s1)CCC2)c1c(N)n(CC(C)C)c(=O)[nH]c1=O	DNMT1 inh 60.8 | DNMT1 inh conf inactive | Beacon interf inactive
COc1ccccc1/C=C/C=N/n1c(-c2ccco2)n[nH]c1=S	none
CCN(CC)CCCNc1nc2cc(OC)c(OC)cc2c2nc(-c3ccccc3)nn12	DNMT1 inh 64 (no result: CFTR F508del cor) | Beacon interf DR inactive | DNMT1 inh conf inactive | Beacon interf inactive
Nc1c(C(=O)N/N=C/c2ccc(OCc3ccccc3)cc2)cnn1-c1ccccc1	DNMT1 inh 51, LMPTP block 50 | DNMT1 inh conf inactive | Beacon interf inactive
CCN(c1ccccc1)S(=O)(=O)c1cc(NC(=O)CSc2n[nH]c(=O)[nH]c2=O)ccc1Cl	DNMT1 inh 65 | DNMT1 inh conf inactive | Beacon interf inactive
CC1(C)Cc2c(C#N)c(NCCCO)nc(-c3ccccc3)c2CO1	DNMT1 inh 66 | DNMT1 inh conf inactive | Beacon interf inactive
O=C1CCC/C(=N/NC(=O)C2CCN(S(=O)(=O)c3cccs3)CC2)C1	DNMT1 inh 71 | DNMT1 inh conf inactive | Beacon interf inactive

Screens (PubChem)
